Test results reported in ChEMBL document CHEMBL4270638, “Sulfonyl-containing phenyl-pyrrolyl pentane analogues: Novel non-secosteroidal vitamin D receptor modulators with favorable physicochemical properties, pharmacokinetic properties and anti-tumor activity” (Eur J Med Chem, 2018).
Values after ≈ are worked out from the molar mass of the structure shown.

Assays:
[1] = system: BXPC-3; assay: Antiproliferative activity against human BxPC3 cells after 24 hrs by MTT assay; assay type: functional, cell-based; conditions: BXPC-3, 24 h
[2] = system: MCF7; assay: Antiproliferative activity against human MCF7 cells after 24 hrs by MTT assay; assay type: functional, cell-based; conditions: MCF7, 24 h
[3] = system: PC-3; assay: Antiproliferative activity against human PC3 cells after 24 hrs by MTT assay; assay type: functional, cell-based; conditions: PC-3, 24 h
[4] = system: MCF7; assay: Cell cycle arrest in human MCF7 cells expressing scrambled siRNA assessed as accumulation at G0/G1 phase at 1 uM after 24 hrs by propidium iodide staining based flow cytometry (reference value: 49.28%); assay type: functional
[5] = system: MCF7; assay: Cell cycle arrest in human MCF7 cells expressing scrambled siRNA assessed as accumulation at G2/M phase at 1 uM after 24 hrs by propidium iodide staining based flow cytometry (reference value: 19.6%); assay type: functional
[6] = system: MCF7; assay: Cell cycle arrest in human MCF7 cells expressing scrambled siRNA assessed as accumulation at S phase at 1 uM after 24 hrs by propidium iodide staining based flow cytometry (reference value: 29.79%); assay type: functional
[7] = system: MCF7; assay: Cell cycle arrest in human MCF7 cells expressing VDR siRNA assessed as accumulation at G0/G1 phase at 1 uM after 24 hrs by propidium iodide staining based flow cytometry (reference value: 49.17%); assay type: functional
[8] = system: MCF7; assay: Cell cycle arrest in human MCF7 cells expressing VDR siRNA assessed as accumulation at G2/M phase at 1 uM after 24 hrs by propidium iodide staining based flow cytometry (reference value: 17.57%); assay type: functional
[9] = system: MCF7; assay: Cell cycle arrest in human MCF7 cells expressing VDR siRNA assessed as accumulation at S phase at 1 uM after 24 hrs by propidium iodide staining based flow cytometry (reference value: 32%); assay type: functional
[10] = system: MCF7; assay: Induction of apoptosis in human MCF7 cells expressing scrambled siRNA assessed as live cells at 1 uM after 24 hrs by Annexin-V-FITC/propidium iodide staining based flow cytometry (reference value: 97.93%); assay type: functional
[11] = system: MCF7; assay: Induction of apoptosis in human MCF7 cells expressing scrambled siRNA assessed as early apoptotic cells at 1 uM after 24 hrs by Annexin-V-FITC/propidium iodide staining based flow cytometry (reference value: 0.93%); assay type: functional
[12] = system: MCF7; assay: Induction of apoptosis in human MCF7 cells expressing scrambled siRNA assessed as late apoptotic cells at 1 uM after 24 hrs by Annexin-V-FITC/propidium iodide staining based flow cytometry (reference value: 0.98%); assay type: functional
[13] = system: MCF7; assay: Induction of apoptosis in human MCF7 cells expressing scrambled siRNA assessed as necrotic cells at 1 uM after 24 hrs by Annexin-V-FITC/propidium iodide staining based flow cytometry (reference value: 0.16%); assay type: functional
[14] = system: MCF7; assay: Induction of apoptosis in human MCF7 cells expressing VDR siRNA assessed as live cells at 1 uM after 24 hrs by Annexin-V-FITC/propidium iodide staining based flow cytometry (reference value: 98.35%); assay type: functional
[15] = system: MCF7; assay: Induction of apoptosis in human MCF7 cells expressing VDR siRNA assessed as early apoptotic cells at 1 uM after 24 hrs by Annexin-V-FITC/propidium iodide staining based flow cytometry (reference value: 0.49%); assay type: functional
[16] = system: MCF7; assay: Induction of apoptosis in human MCF7 cells expressing VDR siRNA assessed as late apoptotic cells at 1 uM after 24 hrs by Annexin-V-FITC/propidium iodide staining based flow cytometry (reference value: 1.01%); assay type: functional
[17] = system: MCF7; assay: Induction of apoptosis in human MCF7 cells expressing VDR siRNA assessed as necrotic cells at 1 uM after 24 hrs by Annexin-V-FITC/propidium iodide staining based flow cytometry (reference value: 0.15%); assay type: functional
[18] = Solubility of the compound in water at pH 7.4 by HPLC method; assay type: physicochemical
Outline: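 Aqueous solubility measured at pH 7.4, with samples quantified by HPLC.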

[19] = Half life in rat liver microsomes in presence of NADPH by HPLC method; assay type: ADME, microsome
Outline: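 Compounds incubated with rat liver microsomes plus NADPH. Remaining compound quantified by HPLC at 0, 5, 10, 20, 30, 45, 60 and 90 min, and half-life calculated.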

Row | IC50 [1] | IC50 [2] | IC50 [3] | SMILES | also measured
1 | > 50 µM | 33.1 µM | 30.1 µM | CCn1c(C(=O)NCC(=O)O)ccc1C(CC)(CC)c1ccc(OCS(=O)(=O)c2ccccc2)c(C)c1 | –
2 | > 50 µM | 41.2 µM | 26.3 µM | CCn1c(C(=O)NC2(C(=O)O)CC2)ccc1C(CC)(CC)c1ccc(OCS(=O)(=O)c2ccccc2)c(C)c1 | –
3 | 16.2 µM | 24.5 µM | 3.65 µM | CCn1c(C(=O)N[C@H](C(=O)O)C(C)C)ccc1C(CC)(CC)c1ccc(OCS(=O)(=O)c2ccccc2)c(C)c1 | –
4 | 19.9 µM | 15.5 µM | 17.7 µM | CCn1c(C(=O)NCCO)ccc1C(CC)(CC)c1ccc(OCS(=O)(=O)c2ccccc2)c(C)c1 | –
5 | 20.8 µM | 35.5 µM | 16.8 µM | CCn1c(C(=O)N[C@@H](C)C(=O)O)ccc1C(CC)(CC)c1ccc(OCS(=O)(=O)c2ccccc2)c(C)c1 | –
6 | > 50 µM | > 50 µM | > 50 µM | CCn1c(C(=O)N[C@H](CCC(=O)O)C(=O)O)ccc1C(CC)(CC)c1ccc(OCS(=O)(=O)c2ccccc2)c(C)c1 | –
7 | > 50 µM | > 50 µM | 6.49 µM | CCn1c(C(=O)N[C@@H](CC(=O)OC)C(=O)OC)ccc1C(CC)(CC)c1ccc(OCS(=O)(=O)c2ccccc2)c(C)c1 | –
8 | 5.37 µM | 4.7 µM | 2.62 µM | CCN(CC)CCNC(=O)c1cc(C(CC)(CC)c2ccc(OCSc3ccccc3)c(C)c2)cn1CC | Activity [4]: 55.79%; Activity [5]: 11.15%; Activity [6]: 31.75%; Activity [7]: 50.29%; Activity [8]: 17.3%; Activity [9]: 30.97%; Activity [10]: 94.44%; Activity [11]: 1.01%; Activity [12]: 3.65%; Activity [13]: 0.9%; Activity [14]: 97.14%; Activity [15]: 0.58%; Activity [16]: 1.91%; Activity [17]: 0.37%; solubility [18]: 0.6 µg/mL (≈ 1.12 µM); half-life [19]: 1.19 h
